M5 ag – agonists of human muscarinic M5 receptor (CHRM5); activation, % at 3 µM; AID 624037; P08912; CHO-K1 hM5 cells, Fluo-8 calcium fluorescence; 0% DMSO wells, 100% maximal acetylcholine response; actives 0.19% (n = 360,000);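 active = activation above the run's mean over test compounds plus 3 SD, cut at about 23% in these data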;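 note: signal is peak over basal fluorescence ratio across the kinetic read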
M5 antag – CHRM5 antagonism in calcium assay | CHO-hM5 cells, Fluo-8 calcium fluorescence, ACh EC80 | inhibition, % at 3 µM | actives 0.59% (n = 360,000);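 active = inhibition above a per-plate cutoff, the mean of that plate's test compounds plus 3 SD, cut at about 27% in these data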;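 note: 0% = acetylcholine EC80 with DMSO and 100% = DMSO without agonist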
CHRM4 agonist – agonists of human muscarinic M4 receptor (CHRM4); activation, % at 3 µM; actives 0.14% (n = 360,000); CHO-K1 hM4/Gqi5, Fluo-8 calcium fluorescence; vehicle 0%, full acetylcholine response 100%;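 active = activation above the run mean over all test wells plus 3 SD, cut at about 32% in these data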;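 note: peak over basal fluorescence ratio per well then scaled between controls; 0% = DMSO wells and 100% = acetylcholine at EC100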
Target sequence (P08173 whole entry, looked up): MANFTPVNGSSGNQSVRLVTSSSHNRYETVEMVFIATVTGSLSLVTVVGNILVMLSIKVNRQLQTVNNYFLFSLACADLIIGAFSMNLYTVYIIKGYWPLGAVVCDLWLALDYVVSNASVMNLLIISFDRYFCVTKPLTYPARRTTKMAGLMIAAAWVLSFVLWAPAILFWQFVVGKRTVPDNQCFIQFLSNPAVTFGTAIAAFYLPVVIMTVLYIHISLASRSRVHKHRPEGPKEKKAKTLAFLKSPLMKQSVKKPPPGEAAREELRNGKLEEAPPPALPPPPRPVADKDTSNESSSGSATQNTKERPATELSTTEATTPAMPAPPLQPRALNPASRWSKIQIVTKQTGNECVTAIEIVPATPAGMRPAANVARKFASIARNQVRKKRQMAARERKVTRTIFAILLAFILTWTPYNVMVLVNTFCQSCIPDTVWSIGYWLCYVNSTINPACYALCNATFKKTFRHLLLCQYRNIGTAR
M4 PAM – potentiates acetylcholine response at human M4 receptor; P08173; CHO-K1 hM4/Gqi5, Fluo-8 calcium fluorescence, ACh EC20; 0% = ACh EC20, 100% = maximal ACh; actives 0.4% (n = 360,000); activation, % at 3 µM; AID 624126;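 active = activation above its plate's cutoff, the mean activation of sample wells plus 3 SD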
CHRM4 antagonist – blocks acetylcholine activation of human M4 receptor; P08173; CHO-hM4 cells, ACh EC80, Fluo-8 calcium fluorescence; inhibition, % at 3 µM; actives 0.73% (n = 360,000); AID 624125;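 active = inhibition above its plate's cutoff, the mean inhibition of sample wells plus 3 SD, cut at about 27% in these data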;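 note: 0% = acetylcholine EC80 with DMSO and 100% = DMSO without agonist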
M5 PAM – positive allosteric modulators of human muscarinic M5 receptor | P08912 | CHO-K1 hM5, Fluo-8 calcium, ACh EC20 PAM; 0% = ACh EC20, 100% = ACh EC100 | activation, % at 3 µM | actives 0.3% (n = 360,000) | AID 624038;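 active = activation above the run cutoff, the mean activation of all test compounds plus 3 SD, cut at about 18% in these data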
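Replicates: One well per compound, no replicates | System: Human M5 receptor in CHO-K1 cells | Benchmarks: Low control EC20 acetylcholine (0%), high control EC100 acetylcholine (100%) | Probe or stimulus: Acetylcholine, EC20 level | Times: Fluo-8 loading 80 min at 37 °C plus 30 min room temperature | Signal: Intracellular calcium via Fluo-8 fluorescence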
Numbers without * were called inactive. Hits are enriched below; roughly 1.8% of the tested compounds scored in any of these assays.

SMILES	M5 ag	M5 antag	CHRM4 agonist	M4 PAM	CHRM4 antagonist	M5 PAM
Cc1ccc2nc(-c3ccc(NC(=O)C(C)Sc4nncs4)cc3)sc2c1 (stereo not drawn)	6	8	8	5	29*	-3
Cc1csc(/C(=N\O)c2csc(C)n2)n1	0	10	2	21*	-3	1
CN(C)CCCN(C(=O)c1ccc([N+](=O)[O-])o1)c1nc2cc3c(cc2s1)OCO3	-4	3	0	2	3	2
CN1CCCN(C(c2ccccc2)c2ccc(Cl)cc2)CC1 (stereo not drawn)	2	99*	9	-19	83*	-19
O=C1CCC(C(=O)N2CCCO2)CN1Cc1cccc(C(F)(F)F)c1 (stereo not drawn)	-2	-30	2	19*	-10	19*
O=C(O)CC1(CC(=O)Nc2cc(F)ccc2Cl)CCCCC1	-2	4	0	-8	0	0
CCN(CC)c1ccc(C=Nc2cc(C)ccc2C)c(O)c1	-2	0	1	25*	-1	3
Cc1cc2nc3c(=O)n(CCc4ccccc4)c(=O)[nH]c3nc2cc1N	32*	6	9	-2	0	-7
CCOC(=O)C(C(=O)Nc1ccccc1)C1CCCCC1 (stereo not drawn)	-7	21	3	-7	3	-17
O=C(NC1CCOCC1)C1CCC(=O)N(Cc2cccc(C(F)(F)F)c2)C1 (stereo not drawn)	-2	8	1	-2	-3	0
CN(C)CC(c1ccccc1)c1ccccc1	-19	14	0	-2	3	-6
Cn1c(CN2CCCCC2)nc2cc(NS(=O)(=O)c3ccc(Cl)cc3)ccc21	19	0	43*	3	1	-6
COC(=O)c1ccc(N2CCOCC2)c(NC(=O)c2ccco2)c1	-4	3	0	-8	28*	7
COC(=O)C1C/C(=N/NS(=O)(=O)c2ccc(C)cc2)CS1 (stereo not drawn)	-2	7	0	3	-2	-4
CCN(CC)C(=O)C1CCCN(C(=O)c2cc(COc3ccc4ncccc4c3)on2)C1 (stereo not drawn)	3	8	18	-10	-12	-16
Cc1nn(Cc2c(Cl)cccc2Cl)c(C)c1NC(=O)CCCn1nc(C)c([N+](=O)[O-])c1C	-2	4	6	-5	-1	-7
O=C(c1ccccc1)c1ccc2nc(-c3ccc(NC(=O)c4ccccc4Br)cc3)[nH]c2c1	1	12	7	-22	28*	-11
COc1ccc(-c2nc3ccccn3c2NCc2ccc3c(c2)OCO3)cc1	-6	10	8	-11	6	-35
COc1ccc(/C=C2\SC(=S)N(C(Cc3ccccc3)C(=O)O)C2=O)cc1 (stereo not drawn)	-1	11	0	-4	12	-4
CCN(CC)S(=O)(=O)c1cccc(NC(=O)Nc2cccc(C(F)(F)F)c2)c1	9	34*	15	-15	11	-16
COC(=O)Cn1c(=O)cnc2ccccc21	1	-3	-1	0	4	2
CC(C)Cn1c(=O)c(C(=O)Nc2ccncc2)c(O)c2ccccc21	-20	100*	1	-47	98*	-33
CN(CCCN1CCCCC1)C(=O)c1cc(COc2ccc(F)cc2F)on1	-8	16	0	-15	36*	-5
COc1ccc(-c2cc(C(=O)N3CCN(c4ccccc4O)CC3)c3ccccc3n2)cc1OC	-3	28*	15	-8	19	-15
O=C(Nc1nnc(CCS(=O)(=O)c2ccc3ccccc3c2)s1)c1cccs1	-3	-3	1	21*	-7	1
O=C(Nc1cccc(NC(=O)c2ccc(-c3ccc(Br)cc3)o2)c1)c1ccco1	-1	31*	12	-22	32*	-19
COC(=O)c1ccccc1S(=O)(=O)N1CCC(NC(=O)C(Cc2cccc(OC)c2OC)NC(C)=O)CC1 (stereo not drawn)	-2	2	1	1	-7	1
CN(NC(=O)C(=O)NCc1ccco1)C(=O)Nc1ccc(Cl)cc1	11	37*	18	4	8	-20

Source: PubChem
